# NPY2 pot ag – NPY-Y2 potentiators or agonists, primary screen, cell-based; Neuropeptide Y receptor type 2 (Homo sapiens), P49146; cells expressing NPY-Y2, potentiator/agonist read-out; activation, % at 3.6 µM; actives 0.45% (n = 220,000); AID 1359, 2008; in the data active = activation above about 27%;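 also: cells stimulated with NPY near EC25 plus isoproterenol at EC100; 0% = vehicle plus submaximal agonist and 100% = vehicle plus saturating agonist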
# Target sequence (P49146 whole entry, looked up): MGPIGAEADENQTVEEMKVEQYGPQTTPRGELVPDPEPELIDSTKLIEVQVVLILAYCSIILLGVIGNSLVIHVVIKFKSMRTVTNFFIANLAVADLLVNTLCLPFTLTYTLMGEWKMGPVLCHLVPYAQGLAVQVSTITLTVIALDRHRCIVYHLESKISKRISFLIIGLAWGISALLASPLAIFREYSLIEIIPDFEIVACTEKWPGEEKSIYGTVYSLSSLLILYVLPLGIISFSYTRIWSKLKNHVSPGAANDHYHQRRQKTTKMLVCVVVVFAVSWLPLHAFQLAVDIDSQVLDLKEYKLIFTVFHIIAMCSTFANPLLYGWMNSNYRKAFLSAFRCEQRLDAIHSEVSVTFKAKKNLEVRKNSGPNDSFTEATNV
# NPY-Y1 antag – NPY-Y1 receptor antagonists, primary screen, cell-based. HEK293-CNG Y1 cells, membrane potential fluorescence; NPY at EC95, then isoproterenol. inhibition, % at 3.6 µM. actives 1% (n = 200,000). AID 1040, 2008;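 active = inhibition above the campaign mean inhibition of all tested compounds plus 3 SD, cut at about 20% in these data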;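 also: 0% = DMSO wells given NPY plus isoproterenol and 100% = isoproterenol alone without NPY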
#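 material = HEK293 cells with Y1 receptor plus CNG channel | also added = NPY 25 nM then isoproterenol 1 µM plus Ro 20-1724 25 µM | schedule = dye 3 h, compound 60 min room temperature, stimulation 45 min | measured by = membrane potential fluorescence | benchmarks = high control isoproterenol alone, low control NPY with isoproterenol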
# NPY Y2 blocker – NPY-Y2 receptor antagonists, primary screen, cell-based; Neuropeptide Y receptor type 2 (Homo sapiens), P49146; actives 0.99% (n = 140,000); NPY-Y2 expressing cells, antagonist mode; inhibition, % at 2.7 µM; AID 793, 2007; in the data active = inhibition above about 17%;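 also: 0% = vehicle with agonist challenge and 100% = reference antagonist with challenge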
# NPY-Y1 PAM-ag – NPY-Y1 receptor potentiators or agonists, primary screen, cell-based. NPY-Y1 expressing cells, potentiator/agonist activation. actives 0.37% (n = 220,000). Neuropeptide Y receptor type 1 (Homo sapiens), P25929. activation, % at 3.6 µM; in the data active = activation above about 33%, passing the limit was not always enough;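 also: cells stimulated with NPY at EC10 then isoproterenol at EC100; 0% = low agonist plus stimulus and 100% = saturating agonist plus stimulus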
# * marks the source's active call; other numbers are inactive results; . = no result given. This is a sample that favours compounds with a hit; in the whole collection about 1.8% have one here.
SMILES,NPY2 pot ag,NPY-Y1 antag,NPY Y2 blocker,NPY-Y1 PAM-ag
O=C(CSc1nc(C2CC2)nc2sc3c(c12)CCCC3)NCc1ccco1,5.2,2.0,10.6,-5.7
COc1cccc2c1C(=O)C=C(C)C2=O,34.5*,4.8,-0.2,51.5*
COP(=O)(OC)C(Nc1ccc([N+](=O)[O-])cc1)c1ccccc1 (stereo not given),-6.9,.,.,18.1
Cc1ccc(N=C2SC(C(=O)Nc3ccc(OC(F)(F)F)cc3)C(N)=C2C(=O)Nc2c(C)cc(C)cc2C)cc1 (stereo not given),37.0*,2.2,-2.1,29.2
CN(C)C(=O)C(NC(=O)c1ccccc1)=C(Cl)Cl,-13.4,6.7,.,-11.0
COc1ccc(C(=O)NN(C)c2nc(-c3ccccc3)nnc2C(F)(F)F)cc1,-0.8,4.7,4.7,1.8
COc1ccc(C(=O)/C(=C/N(C)C)S(=O)(=O)c2ccccc2)cc1,3.0,-0.2,.,3.5
CCn1cc(CNC(=O)CCc2nnc(CCC3CCCCC3)o2)cn1,2.4,4.7,.,-6.0
COc1ccc(C(=O)Nc2ccc(Cl)cc2C(=O)NCc2ccco2)cc1,-41.9,24.9*,19.4*,-77.3
Cc1ccc(C(C)C)c(OCC(O)CN2CCOCC2)c1 (stereo not given),76.0*,-13.4,1.0,89.0*
CCc1nc(N2CCCC(C)C2)c2oc3ccccc3c2n1 (stereo not given),-22.7,37.5*,29.2*,-25.1
COC(=O)C/C=C/[C@@H](C)[C@@H](/C=N/OC[C@H]1O[C@H](c2ccccc2)C=C[C@@H]1Oc1ccc(OC)cc1)OC,2.1,25.4*,19.0*,-39.4
CCN(c1ccc(NC(=O)COC(=O)c2cccs2)cc1)C(C)C,9.0,5.5,0.5,25.0
CCOc1cc(N2CCCC2)ccc1[N+](=O)[O-],-0.3,-0.5,0.9,-8.9
OC(CNCCc1ccc(C(F)(F)F)cc1)COc1cccc2ccccc12 (stereo not given),46.3*,-8.2,6.0,60.5*
CC(C)C(=O)N1CCN(c2ccccc2NC(=O)c2cc([N+](=O)[O-])ccc2N2CCOCC2)CC1,-7.4,11.7,.,13.6
COc1cc(C(=O)OC2CC3CCC2(C)C3(C)C)ccc1OC(C)=O (stereo not given),-18.0,-1.4,.,-2.7
CCCn1c(=O)c2ccccc2n2c(SCc3cc(=O)oc4ccc5ccccc5c34)nnc12,-0.3,9.0,2.5,-14.6
CCNC(=O)CSc1nc2ccccc2c(=O)n1-c1cc(OC)ccc1OC,0.8,3.5,0.8,0.8
CN(C(=O)c1ccccn1)C1(C(=O)NC2CCCCC2)CCCCC1,-2.6,7.4,7.5,8.6
COC(=O)CN1C(c2ccccc2)=Nc2ccc(Cl)cc2C1c1ccccc1 (stereo not given),-3.9,27.2*,21.6*,-6.2
COc1ccc(OC)c(NC(=O)C2=C(C)NC(=O)NC2c2cccs2)c1 (stereo not given),3.1,-0.3,.,22.4
COc1ccccc1/C=N/n1c(C)nnc1-n1nc(C)cc1C,-10.8,-1.7,1.0,-21.8
CCc1nc(Nc2ccc3c(c2)OCO3)c2oc3ccccc3c2n1,10.0,2.5,2.4,-20.6
CCOc1ccc(-c2nnc(SCc3nnc(-c4ccccc4)o3)n2-c2ccccc2F)cc1,-13.4,26.2*,19.4*,-23.3
SMILES,NPY2 pot ag,NPY-Y1 antag,NPY Y2 blocker,NPY-Y1 PAM-ag
CCOc1c(OC(C)=O)ccc(/C=C/c2ccc3cccc(OC(C)=O)c3n2)c1[N+](=O)[O-],24.1,-11.7,-0.4,22.1
COc1ccc(N2CCN(c3oc(COc4ccccc4)nc3C#N)CC2)cc1,-11.7,38.8*,26.8*,1.1
Cc1cc(C)cc(N(CC(=O)NC2CCC(C)CC2)S(=O)(=O)c2c(C)[nH]c(=O)[nH]c2=O)c1 (stereo not given),-3.1,.,.,4.1
Cc1ccc(C(C)C)c(OCC(=O)N2CCOCC2)c1,-1.6,5.2,11.2,1.0
CCOC(=O)C(C)(C)N(Cc1ccc(Cl)cc1)S(=O)(=O)c1ccc(Cl)c([N+](=O)[O-])c1,66.4*,-12.4,0.7,64.8*
Cc1nc(C(F)(F)F)ccc1C(=O)N1CCCCC1,6.3,.,.,17.4
CC(C)(C)C(=O)N/C(N)=N/c1nc2ccccc2o1,-8.2,.,.,14.9
N#Cc1nc(COc2ccc(Cl)cc2)oc1N1CCN(Cc2ccccc2)CC1,-37.4,33.5*,32.1*,-49.1
COc1ccc(CNCCC(c2ccccc2)c2ccc3c(c2)OCO3)cc1 (stereo not given),-2.8,33.7*,17.4*,5.7
CCN(CC)S(=O)(=O)c1cccc(-n2c(O)c(C=Nc3ccccc3C(=O)O)c3ccccc3c2=O)c1,74.3*,.,.,48.3*
CCN(CC)S(=O)(=O)c1cccc(-c2nnc(SCCOc3ccc(Cl)cc3)o2)c1,-2.0,32.2*,28.9*,-57.3
N#C/C(=N\Nc1cccc([N+](=O)[O-])c1)C(=O)c1ccc(Br)cc1,12.2,5.4,.,-3.1
CN(C)CCC1c2ccc(Cl)cc2CCc2cccnc21 (stereo not given) (tested in a mixture with another compound),8.1,.,.,-13.9
CCCCC(=O)Nc1nc2c(OC)cc([N+](=O)[O-])cc2s1,33.0*,-10.8,.,38.6*
N#Cc1c(C#N)c(O)c2ccccc2c1O,12.2,.,.,6.4
Cn1c(-c2ccc(Cl)cc2)cnc1NCc1cc2c(cc1[N+](=O)[O-])OCO2,47.5*,-7.6,0.1,47.4*
COc1ccc(S(=O)(=O)Nc2ccccc2N2CCOCC2)cc1[N+](=O)[O-],1.1,.,.,16.4
Cc1cc(C(=O)CN2CCCC2)c(C)n1-c1ccc(Cl)cc1,-2.3,20.9*,.,-3.4
Oc1ccc(N=Nc2c(O)ccc3ccccc23)cc1,82.0*,-18.7,-8.9,86.7*
CC(C)c1nnc(NC(=O)CCC(=O)Nc2ccccc2)s1,-14.8,.,.,8.8
CN1CCN(C(=O)C2=C[C@@H](C3CCCCC3)C[C@@H](OCCCCO)O2)CC1,-10.3,2.2,.,-10.6
Cc1cc(N/N=C/c2ccc3c(c2)OCO3)nc2ccccc12,-33.2,.,.,-18.3
Cc1nc(C(F)(F)F)c(C(=O)N/N=C(\N)c2cccnc2)s1,-2.7,3.9,.,-7.9
O=S(=O)(NCc1ccc2c(c1)OCO2)c1ccc2oc3ccccc3c2c1,-34.9,21.2*,19.3*,-67.2
CCN(CC)S(=O)(=O)c1ccc(-c2nnc(SCc3nnc(-c4ccc(C)cc4)o3)o2)cc1,18.4,-3.4,3.6,11.0
C/C(=N\Nc1nc2ccc(Cl)cc2o1)c1ccccc1,-3.3,.,.,-7.8
Cc1nc(SCC(=O)NCc2ccco2)c2c3c(sc2n1)CCCC3,-17.0,25.4*,23.7*,-10.5
COC(=O)c1ccc(N2CCN(S(=O)(=O)c3ccc4ccccc4c3)CC2)c([N+](=O)[O-])c1,3.2,-1.9,-1.8,16.8

# Assay outcomes (PubChem)
